# According to ChEMBL document CHEMBL4680209, “Design, synthesis, and evaluation of new 2-(quinoline-4-yloxy)acetamide-based antituberculosis agents” (Eur J Med Chem, 2020):
# Legend:
# [1] = system: Mycobacterium tuberculosis H37Rv; assay: Inhibition of Mycobacterium tuberculosis H37Rv ATCC 27294 QcrB assessed as reduction in bacterial growth by resazurin reduction microplate assay
# Outline: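 REMA in Middlebrook 7H9 with 10% ADC and 5% DMSO. Compounds come from 2 mg/mL DMSO stocks as 10-point 2-fold serial dilutions, with a top concentration of 5–40 µg/mL set by solubility. MIC is the lowest concentration preventing resazurin blue-to-pink conversion. Three independent experiments; the modal or highest value is reported, in µM.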
# [2] = Ratio of MIC for inhibition of Mycobacterium tuberculosis H37Rv ATCC 27294 QcrB assessed as reduction in bacterial growth to MIC for inhibition of Mycobacterium tuberculosis PT2 clinical isolate QcrB assessed as reduction in bacterial growth
# [3] = Ratio of MIC for inhibition of Mycobacterium tuberculosis H37Rv ATCC 27294 QcrB assessed as reduction in bacterial growth to MIC for inhibition of Mycobacterium tuberculosis PT12 clinical isolate QcrB assessed as reduction in bacterial growth
# [4] = Ratio of MIC for inhibition of Mycobacterium tuberculosis H37Rv ATCC 27294 QcrB assessed as reduction in bacterial growth to MIC for inhibition of Mycobacterium tuberculosis PT20 clinical isolate QcrB assessed as reduction in bacterial growth
# [5] = Cytotoxicity against human HepG2 cells assessed as reduction in cell viability measured after 72 hrs by MTT assay; assay type: cell-based
# Outline: (§1)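 Vero (2×10^3 cells/well) or HepG2 (4×10^3 cells/well) grown in DMEM with 10% inactivated FBS, gentamicin and amphotericin B, seeded 24 h, then exposed to compound at 1, 5 and 20 µM (2% DMSO) for 72 h at 37 °C, 5% CO2. MTT (5 mg/mL) added for 4 h; absorbance 570/655 nm. Viability relative to 2% DMSO control wells; CC50 derived.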
# [6] = Cytotoxicity against human HepG2 cells assessed as reduction in cell viability measured after 72 hrs by neutral red uptake assay; assay type: cell-based
# Outline: (§2)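 Vero (2×10^3 cells/well) or HepG2 (4×10^3 cells/well) in DMEM with 10% inactivated FBS, seeded 24 h, treated at 1, 5 and 20 µM in 2% DMSO for 72 h at 37 °C, 5% CO2. After PBS wash, neutral red (25 µg/mL, serum-free medium) for 3 h; dye extracted with acetic acid/EtOH/water (1:50:49) for 30 min; absorbance 562 nm; viability versus 2% DMSO controls.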
# [7] = Cytotoxicity against African green monkey Vero cells assessed as reduction in cell viability measured after 72 hrs by MTT assay; assay type: cell-based; conditions: chlorocebus sabaeus; outline: as §1
# [8] = Cytotoxicity against African green monkey Vero cells assessed as reduction in cell viability measured after 72 hrs by neutral red uptake assay; assay type: cell-based; conditions: chlorocebus sabaeus; outline: as §2
# [9] = Intrinsic clearance in human liver S9 fraction at 2 uM measured after 30 mins in presence of NADPH by HPLC-MS analysis; assay type: ADME, subcellular; conditions: read-out: CLH
# Outline: (§3)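 Compound at 2 µM incubated at 37°C with 1 mg/mL human liver S9 fraction (9,000 × g post-mitochondrial supernatant) containing NADPH. Remaining compound quantified by HPLC-MS/MS at 0, 5, 15 and 30 min to give in vitro disappearance half-life and intrinsic clearance (mL/min/kg). Verapamil served as positive control.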
# [10] = Half life in human liver S9 fraction at 2 uM measured after 30 mins in presence of NADPH by HPLC-MS analysis; assay type: ADME, subcellular; outline: as §3
# RAW264.7 = assay: Inhibition of Mycobacterium tuberculosis H37Rv ATCC 27294 QcrB infected in mouse RAW264.7 cells assessed as colony forming unit at 5 uM measured after 5 days (reference value: 4.66 +/- 0.23 log10CFU); assay type: cell-based; conditions: time 5.0 day
smiles,measurement,setting,value
COc1ccc2nc(C)cc(OCc3ccc(C(C)C)cc3)c2c1,MIC,[1],1.9 µM
same,Ratio,[2],1.9
same,Ratio,[3],1.9
same,Ratio,[4],1.9
same,CC50 at 72 h,[5],13.1 µM
same,CC50 at 72 h,[6],13 µM
same,CC50 at 72 h,[7],> 20 µM
same,CC50 at 72 h,[8],> 20 µM
same,CLint scaled at 2 µM,[9],17.4 mL/min/kg
same,half-life at 2 µM,[10],10 min
COc1ccc2nc(C)cc(OCC(=O)c3cccc(Cl)c3)c2c1,MIC,[1],1.8 µM
same,Ratio,[2],1.9
same,Ratio,[3],1.9
same,Ratio,[4],1.9
same,CC50 at 72 h,[5],> 20 µM
same,CC50 at 72 h,[6],> 20 µM
same,CC50 at 72 h,[7],> 20 µM
same,CC50 at 72 h,[8],> 20 µM
same,CLint scaled at 2 µM,[9],7.7 mL/min/kg
same,half-life at 2 µM,[10],78.2 min
same,Activity,RAW264.7,3.8 log10CFU
COc1ccc2nc(C)cc(OCC(=O)c3ccccc3OC)c2c1,MIC,[1],29.6 µM
COc1ccc2nc(C)cc(OCC(=O)c3ccc(F)cc3)c2c1,MIC,[1],30.7 µM
COc1ccc2nc(C)cc(OCc3ccc(Cl)c(Cl)c3)c2c1,MIC,[1],0.3 µM
same,CC50 at 72 h,[5],14.4 µM
same,CC50 at 72 h,[6],14.9 µM
same,CC50 at 72 h,[7],> 20 µM
same,CC50 at 72 h,[8],> 20 µM
same,CLint scaled at 2 µM,[9],12.6 mL/min/kg
same,half-life at 2 µM,[10],30.6 min
same,Activity,RAW264.7,3.8 log10CFU
COc1ccc2nc(C)cc(OCC(=O)c3ccc(C)cc3)c2c1,MIC,[1],15.6 µM
COc1ccc(C(=O)COc2cc(C)nc3ccc(OC)cc23)cc1,MIC,[1],7.4 µM
COc1ccc2nc(C)cc(OCc3cccc(Cl)c3)c2c1,MIC,[1],7.9 µM
COc1ccc2nc(C)cc(OCC(=O)c3ccc(CC(C)C)cc3)c2c1,MIC,[1],6.9 µM
COc1ccc2nc(C)cc(OCc3ccc4ccccc4c3)c2c1,MIC,[1],7.6 µM
COc1cccc(COc2cc(C)nc3ccc(OC)cc23)c1,MIC,[1],32.3 µM
COc1ccc2nc(C)cc(OCC(=O)c3ccc(Cl)c(Cl)c3)c2c1,MIC,[1],6.6 µM
COc1ccc2nc(C)cc(OCc3ccccc3)c2c1,MIC,[1],5.6 µM
NNC(=O)c1ccncc1,MIC,[1],2.3 µM
COc1ccc2nc(C)cc(OCc3cccc(C(F)(F)F)c3)c2c1,MIC,[1],7.2 µM
COc1ccc2nc(C)cc(OCC(=O)c3ccc(Br)cc3)c2c1,MIC,[1],14.6 µM
COc1ccc2nc(C)cc(OCc3cccc(F)c3)c2c1,MIC,[1],16.8 µM
COc1ccc2nc(C)cc(OCCc3ccccc3)c2c1,MIC,[1],34.1 µM
COc1ccc2nc(C)cc(OCc3ccc(C(F)(F)F)cc3)c2c1,MIC,[1],7.2 µM
COc1ccc2nc(C)cc(OCc3ccc(Cl)cc3)c2c1,MIC,[1],15.9 µM
COc1ccc2nc(C)cc(OCc3ccccc3Cl)c2c1,MIC,[1],18.8 µM
COc1ccc2nc(C)cc(OCc3ccc(F)cc3)c2c1,MIC,[1],16.8 µM
COc1ccc2nc(C)cc(OCc3ccc(Br)c(Cl)c3)c2c1,MIC,[1],1.6 µM
COc1ccc2nc(C)cc(OCc3cccc(Br)c3)c2c1,MIC,[1],13.9 µM
COc1ccc2nc(C)cc(OCC(=O)c3ccccc3)c2c1,MIC,[1],1.3 µM
same,CC50 at 72 h,[5],> 20 µM
same,CC50 at 72 h,[6],> 20 µM
same,CC50 at 72 h,[7],> 20 µM
same,CC50 at 72 h,[8],> 20 µM
same,CLint scaled at 2 µM,[9],7.1 mL/min/kg
same,half-life at 2 µM,[10],87.5 min
same,Activity,RAW264.7,4.06 log10CFU
COc1ccc2nc(C)cc(OCc3ccc4c(c3)OCO4)c2c1,MIC,[1],30.9 µM
COc1ccc2nc(C)cc(OCC(=O)c3ccc(Cl)cc3)c2c1,MIC,[1],12.9 µM
COc1ccc2nc(C)cc(OCc3ccc(Br)cc3)c2c1,MIC,[1],13.9 µM
COc1ccc2nc(C)cc(OCc3ccccc3F)c2c1,MIC,[1],19.2 µM
CO[C@H]1/C=C/O[C@@]2(C)Oc3c(C)c(O)c4c(O)c(c(/C=N/N5CCN(C)CC5)c(O)c4c3C2=O)NC(=O)/C(C)=C\C=C\[C@H](C)[C@H](O)[C@@H](C)[C@@H](O)[C@@H](C)[C@H](OC(C)=O)[C@@H]1C,MIC,[1],0.05 µM
COc1ccc2nc(C)cc(OCc3ccc([N+](=O)[O-])cc3)c2c1,MIC,[1],30.8 µM
COc1ccc2nc(C)cc(OCc3ccc(F)c(F)c3)c2c1,MIC,[1],3.9 µM
COc1ccc2nc(C)cc(OCc3cccc(Cl)c3Cl)c2c1,MIC,[1],28.7 µM
COc1cc(COc2cc(C)nc3ccc(OC)cc23)cc(OC)c1,MIC,[1],29.5 µM
COc1ccc2nc(C)cc(OCC(=O)c3ccc(-c4ccccc4)cc3)c2c1,MIC,[1],13 µM
COc1cccc(C(=O)COc2cc(C)nc3ccc(OC)cc23)c1,MIC,[1],14.8 µM
COc1ccc2nc(C)cc(OC(C)C(=O)c3ccccc3)c2c1 (stereo unspecified),MIC,[1],31.1 µM
COc1ccc2nc(C)cc(OCc3ccc(C(C)(C)C)cc3)c2c1,MIC,[1],3.7 µM
